In ChEMBL document CHEMBL1914440, “Discovery of potent, selective, and orally bioavailable alkynylphenoxyacetic acid CRTH2 (DP2) receptor antagonists for the treatment of allergic inflammatory diseases” (J Med Chem, 2011):

Columns and labels:
[1] = Clearance in BALB/c mouse at 5 mg/kg, po by LC/MS/MS analysis; assay type: ADME, organism-based; parameters: dose 5 mg/kg, route oral; settings: in vivo
[2] = Half life in BALB/c mouse at 5 mg/kg, po by LC/MS/MS analysis; assay type: ADME, organism-based; parameters: dose 5 mg/kg, route oral; settings: in vivo
[3] = target: T1, Prostaglandin D2 receptor 2 (Homo sapiens, UniProt Q9Y5Y4); assay: Displacement of [3H]PGD2 from human CRTH2 expressed in chinese hamster CHO cells by liquid scintillation counting; assay type: cell-based
T1 sequence (Q9Y5Y4 whole entry): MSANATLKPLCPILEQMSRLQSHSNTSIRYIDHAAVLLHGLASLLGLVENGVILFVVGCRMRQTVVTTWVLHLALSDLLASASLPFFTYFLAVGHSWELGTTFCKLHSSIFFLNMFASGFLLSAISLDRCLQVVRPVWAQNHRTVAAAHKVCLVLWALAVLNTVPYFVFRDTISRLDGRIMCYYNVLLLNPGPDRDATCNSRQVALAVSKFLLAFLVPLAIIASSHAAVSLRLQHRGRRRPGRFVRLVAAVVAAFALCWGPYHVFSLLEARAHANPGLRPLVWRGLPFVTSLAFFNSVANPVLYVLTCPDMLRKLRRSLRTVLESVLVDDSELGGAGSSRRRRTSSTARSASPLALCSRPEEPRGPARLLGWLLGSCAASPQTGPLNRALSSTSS
Procedure, shortened: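 Scintillation proximity competition assay: 2–5 μg human CRTH2 cell membranes, 1.5 nM [3H]PGD2, WGA-SPA beads, 10 mM HEPES/KOH pH 7.4, 10 mM MnCl2, protease inhibitors, 1% DMSO; 90 min, room temperature, shaking. Nonspecific binding defined with 1 μM PGD2. Ki by Cheng–Prusoff, mean of ≥3 independent dose–response experiments.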

Mus musculus [4] = assay: Antiinflammatory activity in BALB/c mouse contact hypersensitivity model assessed as inhibition of FITC-mediated ear swelling at 10 mg/kg, po administered 1 hr prior to and 7 hrs after the FITC-challenge measured 24 hrs after final dose; assay type: functional
Procedure, shortened: (§1)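 Female 9-week-old BALB/c mice sensitized on days 0 and 1 with 0.5% FITC in acetone/dibutyl phthalate (sham group: vehicle only). Right ear challenged on day 6 with 0.5% FITC. Compound given by oral gavage 1 h before and 7 h after challenge. Ear thickness measured before and 24 h after challenge. Reported as mean % inhibition ± SEM.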

Mus musculus [5] = assay: Antiinflammatory activity in BALB/c mouse contact hypersensitivity model assessed as inhibition of FITC-mediated ear swelling at 3 mg/kg, po administered 1 hr prior to and 7 hrs after the FITC-challenge measured 24 hrs after final dose; assay type: functional; procedure, shortened: as §1
[6] = Apparent permeability across human Caco2 cells at 1 uM after 2 hrs by LC/MS/MS analysis; assay type: ADME, cell-based; settings: Caco-2
Mus musculus [7] = assay: Antiinflammatory activity in BALB/c mouse model assessed as inhibition of ovalbumin-induced eosinophil accumulation in bronchoalveolar lavage fluid at 30 mg/kg, po administered 1 hr prior to and 7 hrs after ovalbumin challenge for 3 days measured 8 hrs after final dose by cell counting; assay type: functional; settings: Lung
Procedure, shortened: (§2)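 Compound given by oral gavage 1 h before and 7 h after each challenge. BAL taken 8 h after the last challenge. Total cells counted by hemocytometer; eosinophils counted on DiffQuik-stained cytospins. Reported as mean % inhibition ± SEM.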

[8] = Percentage unbound in mouse plasma; assay type: ADME, cell-free
[9] = target: T2, Prostaglandin D2 receptor 2 (Mus musculus, UniProt Q9Z2J6); assay: Displacement of [3H]PGD2 from mouse CRTH2 expressed in human HEK cells by liquid scintillation counting; assay type: cell-based, HEK293
T2 sequence (Q9Z2J6 whole entry): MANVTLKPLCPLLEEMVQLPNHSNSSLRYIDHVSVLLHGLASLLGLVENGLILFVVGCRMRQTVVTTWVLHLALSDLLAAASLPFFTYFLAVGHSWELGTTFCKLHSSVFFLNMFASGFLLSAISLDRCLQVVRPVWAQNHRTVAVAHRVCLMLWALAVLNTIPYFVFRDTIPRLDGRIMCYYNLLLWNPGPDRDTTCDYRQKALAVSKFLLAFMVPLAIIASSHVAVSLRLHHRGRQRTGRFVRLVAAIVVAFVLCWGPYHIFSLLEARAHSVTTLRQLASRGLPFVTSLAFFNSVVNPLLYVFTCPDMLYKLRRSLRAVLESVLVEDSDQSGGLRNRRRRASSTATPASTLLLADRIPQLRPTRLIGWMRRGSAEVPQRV
Procedure, shortened: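 Mouse CRTH2 cDNA stably expressed in HEK293(EBNA) cells (hygromycin-selected) and membranes made by nitrogen cavitation. SPA competition uses 2–5 μg membranes, 1.5 nM [3H]PGD2, HEPES/KOH pH 7.4 with 10 mM MnCl2, 1% DMSO, 90 min at room temperature. Nonspecific binding defined with 1 μM PGD2. Ki by Cheng–Prusoff, ≥3 independent experiments.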

[10] = Percentage unbound in rat plasma; assay type: ADME, cell-free
[11] = target: T1, Prostaglandin D2 receptor 2; assay: Antagonist activity at human CRTH2 expressed in human CHO cells by cellular dielectric spectroscopy
[12] = AUC in BALB/c mouse at 5 mg/kg, po; assay type: ADME, organism-based; parameters: dose 5 mg/kg, route oral; settings: plasma
Procedure, shortened: (§3)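 Mouse PK after a 5 mg/kg oral dose.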

[13] = Intrinsic clearance in rat liver microsomes assessed per mg of protein at 1 uM by LC/MS/MS analysis; assay type: ADME, Microsome
Mus musculus [14] = assay: Antiinflammatory activity in BALB/c mouse contact hypersensitivity model assessed as inhibition of FITC-mediated ear swelling at 30 mg/kg, po administered 1 hr prior to and 7 hrs after the FITC-challenge measured 24 hrs after final dose; assay type: functional; procedure, shortened: as §1
Mus musculus [15] = assay: Antiinflammatory activity in BALB/c mouse model assessed as inhibition of ovalbumin-induced eosinophil accumulation in bronchoalveolar lavage fluid at 3 mg/kg, po administered 1 hr prior to and 7 hrs after ovalbumin challenge for 3 days measured 8 hrs after final dose by cell counting; assay type: functional; settings: Lung; procedure, shortened: as §2
Mus musculus [16] = assay: Antiinflammatory activity in BALB/c mouse model assessed as inhibition of ovalbumin-induced eosinophil accumulation in bronchoalveolar lavage fluid at 10 mg/kg, po administered 1 hr prior to and 7 hrs after ovalbumin challenge for 3 days measured 8 hrs after final dose by cell counting; assay type: functional; settings: Lung; procedure, shortened: as §2
[17] = Percentage unbound in human plasma; assay type: ADME, cell-free
[18] = Intrinsic clearance in human liver microsomes assessed per mg of protein at 1 uM by LC/MS/MS analysis; assay type: ADME, Microsome
[19] = AUC in BALB/c mouse at 5 mg/kg, po by LC/MS/MS analysis; assay type: ADME, organism-based; parameters: dose 5 mg/kg, route oral; settings: plasma
[20] = target: T1, Prostaglandin D2 receptor 2; assay: Antagonist activity human CRTH2 expressed in chinese hamster CHO cells assessed as inhibition of PGD2-induced [35S]GTPgamma binding by liquid scintillation counting; assay type: functional, cell-based
Procedure, shortened: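 10 μg human CRTH2 membranes in 20 mM HEPES/KOH pH 7.4, 10 mM MgCl2, 10 μg/mL saponin, 3 μM GDP, 150 mM NaCl, 2% DMSO, 30 °C. Preincubated 10 min, then 0.15 nM [35S]GTPγS for 30 min; stopped by centrifugation. Antagonism tested against 80 nM PGD2. Nonspecific binding with 10 μM GTPγS. Run without BSA.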

[21] = Half life in BALB/c mouse at 1 mg/kg, iv by LC/MS/MS analysis; assay type: ADME, organism-based; parameters: dose 1 mg/kg, route intravenous; settings: in vivo
[22] = Kinetic solubility of the compound in 2% DMSO; assay type: physicochemical; settings: read-out: Kinetic_solubility
[23] = Lipophilicity, log D of the compound at pH 7.4; assay type: physicochemical; settings: buffer
Cytochrome P450 2C9 = Cytochrome P450 2C9 (Homo sapiens, UniProt P11712); assay: Inhibition of human recombinant CYP2C9 expressed in baculovirus infected insect cells preincubated for 15 mins measured after 30 mins by luminescence analysis; assay type: ADME
Cytochrome P450 2C9, sequence (P11712 whole entry): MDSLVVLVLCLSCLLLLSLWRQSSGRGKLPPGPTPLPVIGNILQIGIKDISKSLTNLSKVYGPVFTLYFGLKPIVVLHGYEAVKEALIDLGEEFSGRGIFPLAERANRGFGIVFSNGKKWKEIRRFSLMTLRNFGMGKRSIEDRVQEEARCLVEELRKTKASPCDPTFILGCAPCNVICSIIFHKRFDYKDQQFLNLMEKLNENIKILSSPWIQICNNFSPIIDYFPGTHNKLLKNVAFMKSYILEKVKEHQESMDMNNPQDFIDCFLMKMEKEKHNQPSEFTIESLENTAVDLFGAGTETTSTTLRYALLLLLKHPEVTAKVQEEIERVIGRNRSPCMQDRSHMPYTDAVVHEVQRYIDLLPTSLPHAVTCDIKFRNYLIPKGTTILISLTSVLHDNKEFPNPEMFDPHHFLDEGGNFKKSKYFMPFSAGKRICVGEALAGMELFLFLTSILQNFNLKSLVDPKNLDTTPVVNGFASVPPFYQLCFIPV

[24] = target: Prostaglandin E2 receptor EP2 subtype (Homo sapiens) (UniProt P43116); assay: Inhibition of EP2 receptor at 10 uM
Prostaglandin E2 receptor EP2 subtype (Homo sapiens), sequence (P43116 whole entry): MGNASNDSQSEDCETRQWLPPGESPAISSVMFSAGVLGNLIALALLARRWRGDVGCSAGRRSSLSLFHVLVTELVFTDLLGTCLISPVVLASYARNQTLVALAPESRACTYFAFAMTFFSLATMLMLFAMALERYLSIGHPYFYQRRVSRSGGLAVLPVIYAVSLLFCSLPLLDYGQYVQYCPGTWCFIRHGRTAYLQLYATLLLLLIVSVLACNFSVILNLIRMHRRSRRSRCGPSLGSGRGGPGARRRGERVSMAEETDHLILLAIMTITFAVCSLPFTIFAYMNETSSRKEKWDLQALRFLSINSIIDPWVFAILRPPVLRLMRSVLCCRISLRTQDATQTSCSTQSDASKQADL
Procedure, shortened: (§4)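 Selectivity screen: panel of 50 receptor and ion-channel targets, tested at 10 μM; EP2 by binding assay; GABA-gated Cl− channel from rat. Result expressed as % inhibition.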

[25] = Volume of distribution at steady state in BALB/c mouse at 0.2 mg/kg, iv and 1 mg/kg, po by LC/MS/MS analysis; settings: in vivo, read-out: Vdss
[26] = Half life in BALB/c mouse at 1 mg/kg, po by LC/MS/MS analysis; assay type: ADME, organism-based; parameters: dose 1 mg/kg, route oral; settings: in vivo
Rattus norvegicus = species: Rattus norvegicus; assay: Inhibition of rat GABA gated chloride ion channel at 10 uM; procedure, shortened: as §4
[27] = Clearance in BALB/c mouse at 0.2 mg/kg, iv and 1 mg/kg, po by LC/MS/MS analysis; assay type: ADME, organism-based; settings: in vivo
Procedure, shortened: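 Low-dose cassette PK in mouse: 0.2 mg/kg iv and 1 mg/kg po.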

[28] = Half life in BALB/c mouse at 0.2 mg/kg, iv by LC/MS/MS analysis; assay type: ADME, organism-based; parameters: dose 0.2 mg/kg, route intravenous; settings: in vivo
[29] = target: T1, Prostaglandin D2 receptor 2; assay: Displacement of [3H]PGD2 from human CRTH2 expressed in chinese hamster CHO cells by liquid scintillation counting in the presence of 0.1% BSA; assay type: cell-based
Procedure, shortened: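 Scintillation proximity assay on 2–5 μg human CRTH2 membranes with WGA-SPA beads and 1.5 nM [3H]PGD2. Buffer: 10 mM HEPES/KOH pH 7.4, 10 mM MnCl2, protease inhibitors, 1% DMSO, 0.1% BSA. Incubated 90 min at room temperature with shaking. Nonspecific binding defined with 1 μM PGD2. Ki by Cheng–Prusoff, mean of at least three independent dose–response experiments.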

[30] = Oral bioavailability in BALB/c mouse at 1 mg/kg by LC/MS/MS analysis; assay type: ADME, organism-based; settings: in vivo
Procedure, shortened: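 Oral bioavailability in mouse from a 1 mg/kg po dose given in a cocktail (cassette) experiment.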

[31] = target: T1, Prostaglandin D2 receptor 2; assay: Antagonist activity at human CRTH2 expressed in […] by cellular dielectric spectroscopy in the presence of PGD2 and 0.1% BSA; assay type: functional, cell-based
Procedure, shortened: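 CHO-CRTH2 cells grown in HAM's F12 with 10% FCS and 400 μg/mL Geneticin, seeded at 100000 cells/well, 24 h at 37 °C. Washed in HBSS plus 10 mM HEPES pH 7.4 with 1% DMSO and 0.1% BSA. Compound added, then PGD2 at its EC80.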

[32] = Kinetic solubility of the compound in phosphate buffered saline; assay type: physicochemical; settings: read-out: Kinetic_solubility
[33] = Oral bioavailability in BALB/c mouse at 5 mg/kg by LC/MS/MS analysis; assay type: ADME, organism-based; settings: in vivo; procedure, shortened: as §3
[34] = AUC in BALB/c mouse at 1 mg/kg, po; assay type: ADME, organism-based; parameters: dose 1 mg/kg, route oral; settings: plasma

CCCS(=O)(=O)c1ccc(F)c(C#Cc2cc(Cl)ccc2OCC(=O)O)c1
CL/F [1]: 6.67 mL/min/kg | half-life [2]: 1.9 h | Ki [3]: 3.4 nM | inhibition in vivo at 10 mg/kg (Mus musculus [4]): 54% | inhibition in vivo at 3 mg/kg (Mus musculus [5]): 36% | Papp at 2 h, 1 µM [6]: 10.8 ×10⁻⁶ cm/s | inhibition in vivo at 30 mg/kg (Mus musculus [7]): 55% | fraction unbound [8]: 0.007 | Ki [9]: 0.37 nM | fraction unbound [10]: 0.004 | IC50 [11]: 28 nM | AUC [12]: 6140 ng·h/mL | microsomal CLint at 1 µM [13]: < 10 µL/min/mg | inhibition in vivo at 30 mg/kg (Mus musculus [14]): 48% | inhibition in vivo at 3 mg/kg (Mus musculus [15]): 19% | inhibition in vivo at 10 mg/kg (Mus musculus [16]): 27% | fraction unbound [17]: 0.01 | microsomal CLint at 1 µM [18]: 12 µL/min/mg | AUC [19]: 6140 ng·h/mL | IC50 [20]: 8 nM | half-life [21]: 2 h

O=C(O)COc1ccc(Cl)cc1C#Cc1cccc(Cl)c1
solubility kinetic [22]: > 200 µM | Ki [3]: 29 nM | logD [23]: 0.5 | Papp at 2 h, 1 µM [6]: 18.4 ×10⁻⁶ cm/s | fraction unbound [8]: < 0.003 | Ki [9]: 37.4 nM | IC50 (Cytochrome P450 2C9): 1440 nM | inhibition [24]: 66% | fraction unbound [10]: < 0.003 | Vd [25]: 0.3 L/kg | half-life [26]: 1.6 h | IC50 [11]: 114 nM | inhibition (Rattus norvegicus): 76% | clearance [27]: 16.7 mL/min/kg | microsomal CLint at 1 µM [13]: 27 µL/min/mg | half-life [28]: 0.3 h | fraction unbound [17]: < 0.003 | microsomal CLint at 1 µM [18]: 12 µL/min/mg | IC50 [29]: 29 nM | bioavailability [30]: 82% | IC50 [31]: 1200 nM | solubility kinetic [32]: > 200 µM

CS(=O)(=O)c1ccc(Cl)c(C#Cc2cc(Cl)ccc2OCC(=O)O)c1
CL/F [1]: 11.7 mL/min/kg | Ki [3]: 3.5 nM | fraction unbound [8]: 0.025 | fraction unbound [10]: 0.003 | bioavailability [33]: 141% | AUC [34]: 1390 ng·h/mL | fraction unbound [17]: 0.007
